Assay results published in ChEMBL document CHEMBL4387702, “Design and synthesis novel di-carbonyl analogs of curcumin (DACs) act as potent anti-inflammatory agents against LPS-induced acute lung injury (ALI)” (Eur J Med Chem, 2019).
Active and inactive are the calls of the source. The rule behind the calls is not given here.

How the values were obtained:
Mus musculus [1] = experiment: Antiinflammatory activity in C57BL/6 mouse model of LPS-induced acute lung injury assessed as reduction in IL-6 production in serum at 10 mg/kg, ip administered daily for one week prior to LPS challenge and measured after 6 hrs by ELISA; type: functional, organism-based
Procedure, shortened: (§1)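 In C57BL/6 mice (eight per group), compound was dosed at 10 mg/kg i.p. once daily for a week, with a 0.9% saline vehicle control. LPS 5 mg/kg was given intratracheally and animals were euthanized with chloral hydrate after 6 h. TNF-α and IL-6 in serum and BALF were measured by ELISA. Data are mean ± SEM, n = 6.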

Mus musculus [2] = experiment: Antiinflammatory activity in C57BL/6 mouse model of LPS-induced acute lung injury assessed as reduction of F4/80 macrophage level in lung tissue at 10 mg/kg, ip administered daily for one week prior to LPS challenge measured after 6 hrs by hematoxylin staining-based immunohistochemistry method; type: functional, organism-based
Procedure, shortened: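 Lungs came from C57BL/6 mice dosed at 10 mg/kg i.p. daily for one week, then given intratracheal LPS 5 mg/kg and harvested at 6 h. Tissue was paraffin-embedded and cut into 5 µm sections. Antigen retrieval used microwaving in 0.01 mol/L citrate (pH 6.0), then 3% H2O2 in methanol for 30 min. Sections took LY-6G or F4/80 primary antibody overnight at 4 °C, secondary at 1:200, DAB development and hematoxylin counterstain.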

RAW264.7 [3] = experiment: Inhibition of NFkappaB/MAPK signaling in LPS-induced mouse RAW264.7 cells assessed as down regulation of IkappaB expression at 10 uM preincubated for 0.5 hrs followed by LPS-challenge and measured after 30 mins by immunoblotting analysis; type: cell-based
Procedure, shortened: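 RAW 264.7 cells were pretreated with compound for 0.5 h and then stimulated with LPS for 30 min. Lysates were resolved on 10% or 12% SDS-PAGE and transferred to nitrocellulose. Membranes were blocked in TBS (pH 7.6) with 0.05% Tween 20 and 5% milk. Blots were probed for p-p38, p38, p-ERK, ERK, IκBα and GAPDH, detected with HRP secondaries and ECL.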

RAW264.7 [4] = experiment: Inhibition of MAPK/NFkappaB signaling in ICR mouse RAW264.7 cells assessed as reduction in LPS-induced TNF-alpha mRNA expression pretreated for 0.5 hrs followed by LPS challenge and measured after 40 mins by TRIZOL reagent-based RT-qPCR analysis; type: cell-based
Procedure, shortened: (§2)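 RAW 264.7 cells were pretreated with compound for 0.5 h and then activated with LPS. Values were normalized to actin and expressed relative to the LPS group.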

Mus musculus [5] = experiment: Antiinflammatory activity in C57BL/6 mouse model of LPS-induced acute lung injury assessed as reduction in VCAM1 mRNA expression in lung tissue at 10 mg/kg, ip administered daily for one week prior to LPS challenge and measured after 6 hrs by TRIZOL reagent-based RT-qPCR analysis; type: functional, organism-based
Procedure, shortened: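 Mouse ALI model with eight C57BL/6 mice per group. Compound was given at 10 mg/kg i.p. daily for one week; controls received 0.9% saline. LPS was instilled intratracheally at 5 mg/kg. Mice were euthanized with chloral hydrate 6 h later and lungs collected. Lung mRNA for each target was quantified by real-time qPCR.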

[6] = Oral bioavailability in Sprague-Dawley rat at 50 mg/kg measured up to 24 hrs by LC-MS/MS analysis; type: ADME, organism-based; details: in vivo
Procedure, shortened: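 The rat oral and intravenous plasma profiles (n = 5, tail sampling to 24 h, UHPLC-MS/MS) were used. Oral bioavailability was calculated as F = (AUC p.o × Dose i.v)/(AUC i.v × Dose p.o).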

[7] = Tmax in Sprague-Dawley rat at 50 mg/kg, po by UHPLC-MS/MS analysis; type: ADME, organism-based; details: in vivo
Procedure, shortened: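 Male SD rats (250 ± 20 g), fasted overnight with water ad libitum, dosed intravenously or intragastrically, n = 5. Tail blood taken at 0.083, 0.25, 0.5, 1, 2, 4, 6, 9, 12 and 24 h post-dose and centrifuged 12000 rpm, 10 min. Supernatant mixed with 2 volumes acetonitrile, vortexed and re-centrifuged. Drug measured by UHPLC-MS/MS; PK parameters derived from time-concentration data.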

RAW264.7 [8] = experiment: Inhibition of MAPK/NFkappaB signaling in ICR mouse RAW264.7 cells assessed as reduction in LPS-induced ICAM1 mRNA expression pretreated for 0.5 hrs followed by LPS challenge and measured after 40 mins by TRIZOL reagent-based RT-qPCR analysis; type: cell-based; procedure, shortened: as §2
[9] = MRT (0 to t) in Sprague-Dawley rat at 5 mg/kg, iv by UHPLC-MS/MS analysis; type: ADME, organism-based; details: in vivo
Procedure, shortened: (§3)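 Male Sprague-Dawley rats (250 ± 20 g) fasted overnight with free access to water, n = 5 per route. Intravenous dose was 5 mg/kg; the intragastric dose is printed as 20 mg/kg in the methods and 50 mg/kg in the table. Tail blood was taken at 0.083, 0.25, 0.5, 1, 2, 4, 6, 9, 12 and 24 h. Samples were centrifuged (12000 rpm, 10 min), deproteinized with 2 volumes of acetonitrile, re-centrifuged and quantified by UHPLC-MS/MS.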

Mus musculus [10] = experiment: Antiinflammatory activity in C57BL/6 mouse model of LPS-induced acute lung injury assessed as reduction in TNF-alpha production in serum at 10 mg/kg, ip administered daily for one week prior to LPS challenge and measured after 6 hrs by ELISA; type: functional, organism-based; procedure, shortened: as §1
Mus musculus [11] = experiment: Antiinflammatory activity in C57BL/6 mouse model of LPS-induced acute lung injury assessed as reduction in IL-6 production in BALF at 10 mg/kg, ip administered daily for one week prior to LPS challenge and measured after 6 hrs by ELISA; type: functional, organism-based; procedure, shortened: as §1
Mus musculus [12] = experiment: Antiinflammatory activity in C57BL/6 mouse model of LPS-induced acute lung injury assessed as reduction of pathological lesions in lung tissue at 10 mg/kg, ip administered daily for one week prior to LPS challenge and measured after 6 hrs by hematoxylin and eosin staining-based light microscopic analysis; type: functional, organism-based
Procedure, shortened: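 Lungs were taken 6 h after intratracheal LPS (5 mg/kg) from C57BL/6 mice pretreated at 10 mg/kg i.p. daily for one week. Tissue was fixed, embedded in paraffin, sectioned at 5 µm and stained with H&E. Injury features examined were edema, congestion, septal thickening, infiltration and tissue destruction, assessed by light microscopy.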

RAW264.7 [13] = experiment: Inhibition of MAPK/NFkappaB in ICR mouse RAW264.7 cells assessed as reduction in LPS-induced TNFalpha production at 10 uM pretreated for 0.5 hrs followed by LPS challenge and measured after 24 hrs by ELISA relative to control; type: cell-based
[14] = MRT (0 to infinity) in Sprague-Dawley rat at 5 mg/kg, iv by UHPLC-MS/MS analysis; type: ADME, organism-based; details: in vivo; procedure, shortened: as §3
RAW264.7 [15] = experiment: Inhibition of MAPK/NFkappaB signaling in ICR mouse RAW264.7 cells assessed as reduction in LPS-induced IL1beta mRNA expression pretreated for 0.5 hrs followed by LPS challenge and measured after 40 mins by TRIZOL reagent-based RT-qPCR analysis; type: cell-based; procedure, shortened: as §2
Mus musculus [16] = experiment: Antiinflammatory activity in C57BL/6 mouse model of LPS-induced acute lung injury assessed as reduction in lung wet/dry ratio at 10 mg/kg, ip administered daily for one week prior to LPS challenge and measured after 6 hrs; type: functional, organism-based
Procedure, shortened: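 C57BL/6 mice (eight per group) received 10 mg/kg i.p. daily for one week; vehicle was 0.9% saline. They were then challenged with intratracheal LPS at 5 mg/kg and sacrificed 6 h later. Endpoints were lung wet/dry weight ratio and total and neutrophil cell counts in BALF, reported as mean ± SEM, n = 6.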

Row | SMILES | Activity (Mus musculus [1]) | Activity (Mus musculus [2]) | inhibition (RAW264.7 [3]) | inhibition (RAW264.7 [4]) | Activity (Mus musculus [5]) | bioavailability [6] | Tmax [7] | inhibition (RAW264.7 [8]) | MRT last [9] | Activity (Mus musculus [10]) | Activity (Mus musculus [11]) | Activity (Mus musculus [12]) | inhibition (RAW264.7 [13]) | MRT [14] | inhibition (RAW264.7 [15]) | Activity (Mus musculus [16])
1 | COc1cc(/C=C/C(=O)N2CCC/C(=C\c3cc(OC)c(OC)c(OC)c3)C2=O)ccc1OC(C)=O | Active | Active | Active | Active | Active | 26.6% | 3.3 h | Active | 11.3 h | Active | Active | Active | 90.9 to 92.5% | 19.9 h | Active | –
2 | COc1cc(/C=C/C(=O)N2CCC/C(=C\c3cc(OC)c(OC)c(OC)c3)C2=O)ccc1O | Active | Active | Active | Active | Active | – | – | Active | – | Active | Active | Active | 90.9 to 92.5% | – | Active | Active
